Test results as given in ChEMBL document CHEMBL1138561, “Synthesis of novel N-protected hydrophobic phenylalanines and their application in potential antibacterials” (2009).
≈ marks a conversion by molar mass, not a printed value.

Tests used:
Staphylococcus aureus = assay: Antibacterial activity against Staphylococcus aureus ATCC 6538 after 18 hrs; type: functional; conditions: ATCC 6538, 18 h
How it was run: (§1)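 Broth microdilution in Mueller–Hinton medium, with the inoculum a 1/10 dilution of seed culture. Peptoids were dissolved in 50% MeOH/H2O to 1 mg/mL, added to the top row and serially diluted down the plate. Plates were incubated at 37 °C with shaking at 100 rpm for 18 h, with two peptoids per plate.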

Enterococcus faecalis = assay: Antibacterial activity against vancomycin-sensitive Enterococcus faecalis; type: functional; how it was run: as §1

Row | SMILES | MIC (Staphylococcus aureus) | MIC (Enterococcus faecalis)
1 | C=CCOc1ccc(C[C@H](NC(C)=O)C(=O)N[C@@H](CCCCN)C(=O)N[C@H](CCCNC(=N)N)C(=O)N[C@@H](CC=C)C(=O)OCc2ccccc2)cc1.Cl.Cl | > 125 µg/mL | > 125 µg/mL
2 | C=CC[C@H](NC(=O)[C@@H](CCCNC(=N)N)NC(=O)[C@H](CCCCN)NC(=O)[C@H](Cc1ccc(-c2cc3ccccc3c3ccccc23)cc1)NC(C)=O)C(=O)OCc1ccccc1.Cl.Cl | 7.8 µg/mL | > 125 µg/mL
3 | C=CC[C@H](NC(=O)[C@H](CCCCN)NC(=O)[C@H](Cc1ccc(-c2c3ccccc3cc3ccccc23)cc1)NC(C)=O)C(=O)OC.Cl | 31.3 µg/mL | > 125 µg/mL
4 | C=CC[C@H](NC(=O)[C@H](CCCCN)NC(=O)[C@H](Cc1ccc(-c2cc3ccccc3c3ccccc23)cc1)NC(C)=O)C(=O)OC.Cl | 15.6 µg/mL | > 125 µg/mL
5 | C=CC[C@H](NC(=O)[C@@H](CCCNC(=N)N)NC(=O)[C@H](CCCCN)NC(=O)[C@H](Cc1ccc(-c2c3ccccc3cc3ccccc23)cc1)NC(C)=O)C(=O)OCc1ccccc1.Cl.Cl | 15.6 µg/mL | > 125 µg/mL
6 | CN[C@H](CC(C)C)C(=O)N[C@H]1C(=O)N[C@@H](CC(N)=O)C(=O)N[C@H]2C(=O)N[C@H]3C(=O)N[C@H](C(=O)N[C@H](C(=O)O)c4cc(O)cc(O)c4-c4cc3ccc4O)[C@H](O)c3ccc(c(Cl)c3)Oc3cc2cc(c3O[C@@H]2O[C@H](CO)[C@@H](O)[C@H](O)[C@H]2O[C@H]2C[C@](C)(N)[C@H](O)[C@H](C)O2)Oc2ccc(cc2Cl)[C@H]1O [VANCOMYCIN] | 1.95 µg/mL (≈ 1.35 µM) | –
